Hits are enriched below; roughly 2.5% of the tested compounds scored in any of these assays.
SIRT5 block – blocks human SIRT5 desuccinylation of peptide; 330,000 compounds, 1.1% hits; inhibition, % at 15 µM; Q9NXA8; AID 652115; Purified SirT5, succinyl-peptide AMC, trypsin-coupled fluorescence; in the data active = inhibition above about 15%
S100A4 inh HTS – inhibitors of human S100A4 binding to myosin IIA peptide | P26447 | inhibition, % at 10.7 µM | 360,000 compounds, 0.14% hits | S100A4/TAMRA-MyoIIA peptide fluorescence polarization;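 active = mean inhibition of at least 70% across replicates, with every replicate also reaching that level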
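Material: human S100A4 monomer with TAMRA-labelled myosin IIA peptide; buffer or medium: HEPES pH 7.2 with CaCl2, KCl, NaCl, DTT, Triton; compound dosing: one concentration per compound; schedule: 5 min incubation before reading; benchmarks: neutral control DMSO, positive control TFP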
E-sel inducer – E-selectin induction on HUVECs | HUVEC E-selectin immunofluorescence imaging; normalized: neutral wells 0, TNF-alpha wells 100 | activation, % at 7.58 µM | 260,000 compounds, 0.37% hits;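 active = mean E-selectin-positive cell signal at least 10% of the positive control, reached in at least 60% of replicates, without over 20% cell loss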
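Assay system: HUVEC, human umbilical vein endothelial cells / Amount: 3,000 HUVEC/well / Controls: TNF-alpha positive control, DMSO neutral control / Compound dosing: single concentration / Medium: EGM-2 over gelatin coat / Evaluation: percent E-selectin-positive cells / Signal: immunofluorescence imaging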
FGF22 binding – binders of recombinant human FGF22 by thermal shift; SYPRO orange fluorescence; percent of sucrose octasulfate shift, DMSO zero; activity (Tm shift, normalised), % at 9.99 µM; 340,000 compounds, 1.5% hits; AID 651658;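 active = mean Tm shift, scaled 0 neutral to 100 positive control, at about 1.3% or above, every replicate too, limit read from the data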
miR-122 sensor – inhibitors of miR-122 in Huh7 cells; 340,000 compounds, 0.3% hits; Huh7 miR-122 Renilla luciferase sensor, 48 h; neutral wells = 0, positive control = 100; activation (reporter increase), % at 12.5 µM;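 active = mean replicate activation score at least 90 and every replicate individually at or above 90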;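 note: higher luciferase means less miR-122 activity so hits act as miR-122 inhibitors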
Numbers without * were called inactive; . = not tested or not shown; ! = a repeat was not active; [ ] = dose if it differs, or a comment.

SMILES	SIRT5 block	S100A4 inh HTS	E-sel inducer	FGF22 binding	miR-122 sensor
C[C@H]1CN([C@@H](C)CO)C(=O)c2c(c3ccccc3n2C)-c2ccccc2CO[C@H]1CN(C)S(=O)(=O)c1ccc(F)cc1	21.1*	-3.1	-0.3	-0.1	.
O=C(c1ccc2c(c1)OCO2)N1CC2(C1)[C@H](c1ccccc1)[C@@H](CO)N2C(=O)C1CCCC1	-3.4	-15.4	-0.1	.	.
O=C(COC(=O)c1cccnc1Cl)NCc1cccs1	0.2	-0.6	-3.1	43.3*	.
COc1ccccc1CNc1nc2cc(-c3ccc(OC)c(OC)c3)sc2c(=O)n1C	19.8*	18.9	-0.2	0.0	4.6
CCCCNC(=O)c1onc(CSc2cccc(OC)c2)c1C(=O)NCCCC	.	12.9	-0.2	0.1	-2.7
COc1ccccc1N(CC(=O)N(c1ccccc1)C(C)C)S(=O)(=O)c1cccs1	-1.6	-2.3	.	-0.1	.
O=C(NCCCN=C1NS(=O)(=O)c2ccccc21)c1ccco1	0.1	35.3	.	0.3	.
Cc1cc(C)c(S(C)(=O)=O)c(N(C)N)n1	-0.5	-0.1	.	43.1*	.
O=C(Nc1ccc(F)cc1)N1CCCCN2[C@H](CO)[C@H](c3ccc(C#Cc4ccccn4)cc3)[C@H]2C1	-1.0	86.5*	-0.2	-0.5	9.7[16.7 µM]
O=C(NCc1nc2ccccc2[nH]1)C1=C[C@@H](c2coc3ccccc3c2=O)C[C@@H](OCCCCO)O1	-1.1	7.4	.	0.2	.
Cc1cccc(C)c1OCC(=O)Nn1c(=O)[nH]c2ccccc2c1=O	-4.0	1.1	.	43.1*	.
Cc1cc(NC(=O)CCC(=O)N(Cc2ccccc2)C(C(=O)NC2CCCC2)c2ccco2)no1 (centres undefined)	77.8*	-4.0	.	-0.5	-8.9
C[C@@H]1CN([C@@H](C)CO)C(=O)c2cc(NC(=O)C3CCCCC3)ccc2O[C@@H]1CN(C)S(C)(=O)=O	-2.3	4.5	-4.0	-0.7	4.4[16.7 µM]
C[C@H](CO)N1C[C@H](C)[C@@H](CN(C)CC2CCCCC2)Oc2c(NS(=O)(=O)c3ccc(F)cc3)cccc2C1=O	26.8*!	4.7	0.6	-0.3	3.3[16.7 µM]
Cc1ccc(S(=O)(=O)Nc2ccc3c(c2)C(=O)N([C@H](C)CO)C[C@H](C)[C@H](CN(C)S(=O)(=O)c2ccc(Cl)cc2)OCCCC[C@H](C)O3)cc1	.	.	0.8	-0.6	-3.5[16.7 µM]
Cc1ccc(N=N/C(=C\O)C(=O)c2ccc(Cl)cc2)cc1	21.7*	4.3	7.7	.	-6.2
CC(C)NC(=O)Nc1ccc2c(c1)CC(=O)N([C@H](C)CO)C[C@H](C)[C@@H](CN(C)Cc1ccc(C(=O)Nc3ccccc3N)cc1)O2	-3.7	4.6	0.1	0.0	14.6[16.7 µM]
C[C@H](CO)N1C[C@H](C)[C@H](CN(C)Cc2ccc(Cl)c(Cl)c2)OCCCC[C@H](C)Oc2ccc(NS(=O)(=O)c3ccc(F)cc3)cc2C1=O	-1.1	-3.5	-0.2	-0.5	-7.9[16.7 µM]
COc1cccc(C(C(=O)NC2CCCCC2)N(C(=O)c2cccs2)c2ccc3c(c2)OCO3)c1 (centres undefined)	-0.9	-4.1	.	44.2*	.
CCN(CC(=O)Nc1ccccc1C(F)(F)F)C(=O)c1ccc(N2C(=O)CCC2=O)cc1	-1.2	-11.7	-0.1	0.0	-3.8
Cn1cnc(S(=O)(=O)N[C@H]2CC[C@@H](CC(=O)NCC3CCCCC3)O[C@H]2CO)c1	2.5	-5.0	0.0	0.6	.
CC(NC(=O)/C(C#N)=C/c1ccc([N+](=O)[O-])o1)c1ccccc1 (centres undefined)	-0.4	-5.1	41.8*	-0.2	-1.1
Cc1ccc(S(=O)(=O)N(C)C[C@@H]2Oc3ccc(NC(=O)Nc4ccc(F)cc4)cc3CC(=O)N([C@@H](C)CO)C[C@@H]2C)cc1	.	.	0.4	.	-8.9[16.7 µM]
COc1cc(C2C3=C(COC3=O)Oc3cc4c(cc32)OCO4)ccc1OC(C)=O (centres undefined)	1.1	-2.8	0.5	-0.1	12.6
O=C(CCc1nnc(C2(c3ccc(Cl)cc3)CCC2)o1)N1CCCC1	1.1	50.7	.	0.1	6.1
O=C(Nc1cccc(S(=O)(=O)N2CCOCC2)c1)C1CC1	23.0*	-6.2	0.0	-0.1	-11.0
Cc1cc(CSc2ccccc2)ccc1NC(=O)c1ccc(Cl)c([N+](=O)[O-])c1	.	.	.	.	-5.2
COc1cc(-c2nc3n(n2)C(c2ccncc2)C2=C(CCCC2=O)N3)cc(OC)c1OC (centres undefined)	-1.8	-9.9	.	44.0*	.
COCCOC(=O)c1c(C)oc2ccc(NS(=O)(=O)c3ccc(C)cc3)cc12	-0.3	-7.1	2.6	-0.4	103.2*
COc1ccc(-c2ccc3n(c2=O)C[C@@H]2[C@@H](CO)[C@H](C(=O)N4CCOCC4)N[C@H]32)cc1	-49.1	-4.7	-0.1	0.2	.

Assay outcomes: PubChem, Broad Institute
